Data taken from ChEMBL document CHEMBL4689842, “EUbOPEN Chemogenomics Library wave 1” (2021).

Test system: HEK-293T
Assay: Multiplex assay against HEK293T;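 on Population Tubulin-Different-Phenotype (%): share of the cells with healthy nuclei that show this phenotype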
Format: toxicity, cell-based
Conditions: human
How it was run: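 Tubulin, mitochondrial-mass and membrane-permeability phenotypes are per cents of healthy-nucleus cells. Cells were gated by CellPathfinder machine learning into Hoechst high-intensity objects or normal cells, normal cells into healthy, pyknosed or fragmented nuclei, and pyknosed cells into mitotic or apoptotic. Before that, live cells stained at seeding with Hoechst33342, BioTracker Green Microtubule Cytoskeleton Dye, MitoTracker Red and Annexin V Alexa Fluor 680 were imaged on a CQ1 microscope at 37°C and 5% CO2 after compound addition.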

[1] = 12 h, 1 µM, compound concentration 1 uM, replicate 1
[2] = 12 h, 1 µM, compound concentration 1 uM, replicate 2
[3] = 12 h, 10 µM, compound concentration 10 uM, replicate 1
[4] = 12 h, 10 µM, compound concentration 10 uM, replicate 2
[5] = 24 h, 1 µM, compound concentration 1 uM, replicate 1
[6] = 24 h, 1 µM, compound concentration 1 uM, replicate 2
[7] = 24 h, 10 µM, compound concentration 10 uM, replicate 1
[8] = 24 h, 10 µM, compound concentration 10 uM, replicate 2
[9] = 48 h, 1 µM, compound concentration 1 uM, replicate 1
[10] = 48 h, 1 µM, compound concentration 1 uM, replicate 2
[11] = 48 h, 10 µM, compound concentration 10 uM, replicate 1
[12] = 48 h, 10 µM, compound concentration 10 uM, replicate 2

SMILES: O=C(Cc1ccc(-c2ccc(OCCN3CCOCC3)cc2)cn1)NCc1ccccc1 [TIRBANIBULIN]
- Population Apoptotic (%) [1]: 34%
- Population Fragmented Nuclei (%) [1]: 17%
- Population Healthy Nuclei (%) [1]: 21%
- Population Hoechst High Intensity Objects (%) [1]: 12%
- Population Membrane Permeable-Phenotype (%) [1]: 0%
- Population Mitochondria Different-Phenotype (%) [1]: 58%
- Population Mitotic Cells (%) [1]: 65%
- Population Normal (%) [1]: 87%
- Population Pyknosed Nuclei (%) [1]: 61%
- Population Tubulin-Different-Phenotype (%) [1]: 2%
- Total Cell Count [1]: 193
- Population Apoptotic (%) [2]: 16%
- Population Fragmented Nuclei (%) [2]: 8%
- Population Healthy Nuclei (%) [2]: 30%
- Population Hoechst High Intensity Objects (%) [2]: 2%
- Population Membrane Permeable-Phenotype (%) [2]: 10%
- Population Mitochondria Different-Phenotype (%) [2]: 23%
- Population Mitotic Cells (%) [2]: 83%
- Population Normal (%) [2]: 97%
- Population Pyknosed Nuclei (%) [2]: 60%
- Population Tubulin-Different-Phenotype (%) [2]: 11%
- Total Cell Count [2]: 231
- Population Apoptotic (%) [3]: 52%
- Population Fragmented Nuclei (%) [3]: 20%
- Population Healthy Nuclei (%) [3]: 21%
- Population Hoechst High Intensity Objects (%) [3]: 18%
- Population Membrane Permeable-Phenotype (%) [3]: 0%
- Population Mitochondria Different-Phenotype (%) [3]: 79%
- Population Mitotic Cells (%) [3]: 47%
- Population Normal (%) [3]: 81%
- Population Pyknosed Nuclei (%) [3]: 58%
- Population Tubulin-Different-Phenotype (%) [3]: 27%
- Total Cell Count [3]: 169
- Population Apoptotic (%) [4]: 17%
- Population Fragmented Nuclei (%) [4]: 5%
- Population Healthy Nuclei (%) [4]: 28%
- Population Hoechst High Intensity Objects (%) [4]: 5%
- Population Membrane Permeable-Phenotype (%) [4]: 2%
- Population Mitochondria Different-Phenotype (%) [4]: 23%
- Population Mitotic Cells (%) [4]: 82%
- Population Normal (%) [4]: 95%
- Population Pyknosed Nuclei (%) [4]: 66%
- Population Tubulin-Different-Phenotype (%) [4]: 6%
- Total Cell Count [4]: 160
- Population Apoptotic (%) [5]: 39%
- Population Fragmented Nuclei (%) [5]: 17%
- Population Healthy Nuclei (%) [5]: 21%
- Population Hoechst High Intensity Objects (%) [5]: 14%
- Population Membrane Permeable-Phenotype (%) [5]: 2%
- Population Mitochondria Different-Phenotype (%) [5]: 37%
- Population Mitotic Cells (%) [5]: 60%
- Population Normal (%) [5]: 85%
- Population Pyknosed Nuclei (%) [5]: 61%
- Population Tubulin-Different-Phenotype (%) [5]: 5%
- Total Cell Count [5]: 194
- Population Apoptotic (%) [6]: 27%
- Population Fragmented Nuclei (%) [6]: 6%
- Population Healthy Nuclei (%) [6]: 29%
- Population Hoechst High Intensity Objects (%) [6]: 2%
- Population Membrane Permeable-Phenotype (%) [6]: 6%
- Population Mitochondria Different-Phenotype (%) [6]: 25%
- Population Mitotic Cells (%) [6]: 72%
- Population Normal (%) [6]: 97%
- Population Pyknosed Nuclei (%) [6]: 63%
- Population Tubulin-Different-Phenotype (%) [6]: 33%
- Total Cell Count [6]: 207
- Population Apoptotic (%) [7]: 54%
- Population Fragmented Nuclei (%) [7]: 21%
- Population Healthy Nuclei (%) [7]: 16%
- Population Hoechst High Intensity Objects (%) [7]: 17%
- Population Membrane Permeable-Phenotype (%) [7]: 0%
- Population Mitochondria Different-Phenotype (%) [7]: 82%
- Population Mitotic Cells (%) [7]: 45%
- Population Normal (%) [7]: 82%
- Population Pyknosed Nuclei (%) [7]: 62%
- Population Tubulin-Different-Phenotype (%) [7]: 17%
- Total Cell Count [7]: 168
- Population Apoptotic (%) [8]: 22%
- Population Fragmented Nuclei (%) [8]: 5%
- Population Healthy Nuclei (%) [8]: 25%
- Population Hoechst High Intensity Objects (%) [8]: 5%
- Population Membrane Permeable-Phenotype (%) [8]: 7%
- Population Mitochondria Different-Phenotype (%) [8]: 23%
- Population Mitotic Cells (%) [8]: 77%
- Population Normal (%) [8]: 94%
- Population Pyknosed Nuclei (%) [8]: 68%
- Population Tubulin-Different-Phenotype (%) [8]: 18%
- Total Cell Count [8]: 160
- Population Apoptotic (%) [9]: 56%
- Population Fragmented Nuclei (%) [9]: 25%
- Population Healthy Nuclei (%) [9]: 23%
- Population Hoechst High Intensity Objects (%) [9]: 16%
- Population Membrane Permeable-Phenotype (%) [9]: 5%
- Population Mitochondria Different-Phenotype (%) [9]: 45%
- Population Mitotic Cells (%) [9]: 43%
- Population Normal (%) [9]: 83%
- Population Pyknosed Nuclei (%) [9]: 50%
- Population Tubulin-Different-Phenotype (%) [9]: 24%
- Total Cell Count [9]: 187
- Population Apoptotic (%) [10]: 40%
- Population Fragmented Nuclei (%) [10]: 12%
- Population Healthy Nuclei (%) [10]: 43%
- Population Hoechst High Intensity Objects (%) [10]: 4%
- Population Membrane Permeable-Phenotype (%) [10]: 12%
- Population Mitochondria Different-Phenotype (%) [10]: 25%
- Population Mitotic Cells (%) [10]: 60%
- Population Normal (%) [10]: 95%
- Population Pyknosed Nuclei (%) [10]: 44%
- Population Tubulin-Different-Phenotype (%) [10]: 50%
- Total Cell Count [10]: 213
- Population Apoptotic (%) [11]: 56%
- Population Fragmented Nuclei (%) [11]: 29%
- Population Healthy Nuclei (%) [11]: 13%
- Population Hoechst High Intensity Objects (%) [11]: 17%
- Population Membrane Permeable-Phenotype (%) [11]: 0%
- Population Mitochondria Different-Phenotype (%) [11]: 66%
- Population Mitotic Cells (%) [11]: 44%
- Population Normal (%) [11]: 82%
- Population Pyknosed Nuclei (%) [11]: 56%
- Population Tubulin-Different-Phenotype (%) [11]: 11%
- Total Cell Count [11]: 160
- Population Apoptotic (%) [12]: 36%
- Population Fragmented Nuclei (%) [12]: 7%
- Population Healthy Nuclei (%) [12]: 39%
- Population Hoechst High Intensity Objects (%) [12]: 4%
- Population Membrane Permeable-Phenotype (%) [12]: 9%
- Population Mitochondria Different-Phenotype (%) [12]: 23%
- Population Mitotic Cells (%) [12]: 63%
- Population Normal (%) [12]: 95%
- Population Pyknosed Nuclei (%) [12]: 52%
- Population Tubulin-Different-Phenotype (%) [12]: 20%
- Total Cell Count [12]: 145

SMILES: COc1cc2ncnc(Nc3ccc(F)c(Cl)c3)c2cc1NC(=O)/C=C/CN1CCCCC1 [DACOMITINIB ANHYDROUS]
- Population Apoptotic (%) [1]: 34%
- Population Fragmented Nuclei (%) [1]: 28%
- Population Healthy Nuclei (%) [1]: 32%
- Population Hoechst High Intensity Objects (%) [1]: 24%
- Population Membrane Permeable-Phenotype (%) [1]: 18%
- Population Mitochondria Different-Phenotype (%) [1]: 41%
- Population Mitotic Cells (%) [1]: 65%
- Population Normal (%) [1]: 75%
- Population Pyknosed Nuclei (%) [1]: 38%
- Population Tubulin-Different-Phenotype (%) [1]: 72%
- Total Cell Count [1]: 554
- Population Apoptotic (%) [2]: 13%
- Population Fragmented Nuclei (%) [2]: 5%
- Population Healthy Nuclei (%) [2]: 83%
- Population Hoechst High Intensity Objects (%) [2]: 4%
- Population Membrane Permeable-Phenotype (%) [2]: 7%
- Population Mitochondria Different-Phenotype (%) [2]: 36%
- Population Mitotic Cells (%) [2]: 86%
- Population Normal (%) [2]: 95%
- Population Pyknosed Nuclei (%) [2]: 10%
- Population Tubulin-Different-Phenotype (%) [2]: 66%
- Total Cell Count [2]: 1314
- Population Apoptotic (%) [3]: 14%
- Population Fragmented Nuclei (%) [3]: 14%
- Population Healthy Nuclei (%) [3]: 69%
- Population Hoechst High Intensity Objects (%) [3]: 12%
- Population Membrane Permeable-Phenotype (%) [3]: 4%
- Population Mitochondria Different-Phenotype (%) [3]: 6%
- Population Mitotic Cells (%) [3]: 85%
- Population Normal (%) [3]: 87%
- Population Pyknosed Nuclei (%) [3]: 15%
- Population Tubulin-Different-Phenotype (%) [3]: 5%
- Total Cell Count [3]: 670
- Population Apoptotic (%) [4]: 12%
- Population Fragmented Nuclei (%) [4]: 5%
- Population Healthy Nuclei (%) [4]: 89%
- Population Hoechst High Intensity Objects (%) [4]: 2%
- Population Membrane Permeable-Phenotype (%) [4]: 2%
- Population Mitochondria Different-Phenotype (%) [4]: 11%
- Population Mitotic Cells (%) [4]: 87%
- Population Normal (%) [4]: 97%
- Population Pyknosed Nuclei (%) [4]: 5%
- Population Tubulin-Different-Phenotype (%) [4]: 6%
- Total Cell Count [4]: 1444
- Population Apoptotic (%) [5]: 39%
- Population Fragmented Nuclei (%) [5]: 27%
- Population Healthy Nuclei (%) [5]: 34%
- Population Hoechst High Intensity Objects (%) [5]: 22%
- Population Membrane Permeable-Phenotype (%) [5]: 9%
- Population Mitochondria Different-Phenotype (%) [5]: 63%
- Population Mitotic Cells (%) [5]: 60%
- Population Normal (%) [5]: 77%
- Population Pyknosed Nuclei (%) [5]: 37%
- Population Tubulin-Different-Phenotype (%) [5]: 73%
- Total Cell Count [5]: 532
- Population Apoptotic (%) [6]: 6%
- Population Fragmented Nuclei (%) [6]: 16%
- Population Healthy Nuclei (%) [6]: 79%
- Population Hoechst High Intensity Objects (%) [6]: 3%
- Population Membrane Permeable-Phenotype (%) [6]: 6%
- Population Mitochondria Different-Phenotype (%) [6]: 13%
- Population Mitotic Cells (%) [6]: 93%
- Population Normal (%) [6]: 96%
- Population Pyknosed Nuclei (%) [6]: 4%
- Population Tubulin-Different-Phenotype (%) [6]: 54%
- Total Cell Count [6]: 1906
- Population Apoptotic (%) [7]: 18%
- Population Fragmented Nuclei (%) [7]: 11%
- Population Healthy Nuclei (%) [7]: 79%
- Population Hoechst High Intensity Objects (%) [7]: 6%
- Population Membrane Permeable-Phenotype (%) [7]: 10%
- Population Mitochondria Different-Phenotype (%) [7]: 3%
- Population Mitotic Cells (%) [7]: 81%
- Population Normal (%) [7]: 94%
- Population Pyknosed Nuclei (%) [7]: 9%
- Population Tubulin-Different-Phenotype (%) [7]: 10%
- Total Cell Count [7]: 800
- Population Apoptotic (%) [8]: 4%
- Population Fragmented Nuclei (%) [8]: 18%
- Population Healthy Nuclei (%) [8]: 78%
- Population Hoechst High Intensity Objects (%) [8]: 2%
- Population Membrane Permeable-Phenotype (%) [8]: 4%
- Population Mitochondria Different-Phenotype (%) [8]: 1%
- Population Mitotic Cells (%) [8]: 95%
- Population Normal (%) [8]: 97%
- Population Pyknosed Nuclei (%) [8]: 2%
- Population Tubulin-Different-Phenotype (%) [8]: 5%
- Total Cell Count [8]: 2468
